Source: PubChem BioAssay AID488891 (Broad Institute, 2010)
Active and inactive are the calls of the source.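 The calls were made as follows: active = compounds raising caspase signal with a fitted AC50 no higher than the top valid dose tested; inconclusive = flat fit at partial mid-level activity, or unreliable fit; inactive = the rest.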

Assays:
[1] = tested on: MEF Flag-A1-IRES-BIM, caspase-Glo luminescence, 3 h; experiment: caspase activation in A1/BIM-primed MEFs, dose response, A1 inhibitor project, cell-based, alternate A1 construct, Caspase-Glo luminescence, dry powder (AID 488891)
Outline: (§1)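 Detection: Luminescence with CaspaseGlo reagent | Material: Mouse embryonic fibroblasts primed with Flag-A1-IRES-BIM construct | Incubation: 3 h compounds at 37 °C, 1 h detection reagent at RT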

[2] = as above; conditions: MEF Flag-A1-IRES-BIM, caspase-Glo luminescence, 3 h; at 150 µM (top of the series)
Outline: as §1

SMILES	AC50 [1]	caspase activation [2]
CCSc1nnc(NC(=O)c2nc(S(=O)(=O)Cc3ccc(F)cc3)ncc2Cl)s1	13.1 µM	–
Cc1cccc(NC(=O)/C(C#N)=C/c2cn(CC(=O)NCc3ccco3)c3ccccc23)c1	3.76 µM	–
O=C(CCl)N=c1sccn1Cc1ccccc1Cl	1.28 µM	–
CC(=O)OC(C)(C)/C=C/C(=O)[C@](C)(O)C1[C@H](O)C[C@@]2(C)C3CC=C4C(C[C@H](O)C(=O)C4(C)C)[C@]3(C)C(=O)C[C@]12C (stereo not given in full)	–	3.76% (inactive)
Cc1ccc(CS(=O)(=O)c2ncc(Cl)c(C(=O)Nc3nnc(C(C)C)s3)n2)cc1	5.49 µM	–
COc1cccc(C(=O)C(C#N)=C(SC)SC)c1	1.64 µM	–
CCc1cc2c(=O)c(-c3cnn(-c4ccccc4)c3)c(C)oc2cc1OCC(=O)Nc1cccc(C)c1	5.29 µM	–
COc1cc(/C=C(/C#N)c2nc3ccccc3[nH]2)ccc1OCC(=O)Nc1ccccc1C(C)C	–	0.299% (inactive)
Cc1c(CCOC(=O)c2ccc(N3CCOCC3)c([N+](=O)[O-])c2)sc[n+]1CC#N	14.2 µM	–
Nc1nc(F)nc2c1ncn2[C@@H]1O[C@H](CO)[C@@H](O)[C@H]1O	1.5 µM	–
Cc1cccc(CS(=O)(=O)c2ncc(Cl)c(C(=O)Nc3nnc(C(C)C)s3)n2)c1	12 µM	–
Cn1c(=NC(=O)CCl)sc2ccccc21	3.46 µM	–
Cc1ccc(Sc2c([N+](=O)[O-])c(=O)n(C)c3ccccc23)cc1	13.4 µM	–
O=C(Oc1cccc(/C=N/Nc2nc(Nc3ccccc3)nc(N3CCOCC3)n2)c1)c1ccco1	8.01 µM	–
Cc1c(C=O)c(C=O)c(C)n1Cc1ccccc1	12.9 µM	–
CCOC(=O)CSC1=N/C(=C/c2ccc(-n3cncn3)cc2)C(=O)N1C(C)=O	11.1 µM	–
C=C1[C@@H](C)[C@H]2[C@H](Cc3ccccc3)NC(=O)[C@]23[C@H](OC(C)=O)/C=C/[C@](C)(O)C(=O)[C@@H](C)C/C=C/[C@H]3[C@@H]1O	–	1.11% (inactive)
CC(=O)N[C@H]1[C@H](O[C@H]2CC[C@@]3(C)C(CC[C@]4(C)C3CC=C3[C@@H]5CC(C)(C)CC[C@]5(C(=O)OC5OCC(O)C(O)C5O)C(O)C[C@]34C)C2(C)C)O[C@H](COC2OCC(O)C(OC3OCC(O)C(O)C3O)C2O)[C@@H](O[C@@H]2O[C@@H](C)[C@H](O)[C@@H](O)[C@H]2O[C@@H]2O[C@@H](C)[C@H](O)[C@@H](O)[C@H]2O)[C@@H]1O (stereo not given in full)	7.88 µM	–
Cc1cc(C(=O)CCl)c(C)n1CCc1ccc(Cl)cc1	9 µM	–
CC(C)(C)n1nc(-c2ccc(Cl)cc2)c2c(N)ncnc21	> 150 µM (inactive)	–
COc1cc(CN2CCN(c3cc(C)ccc3C)CC2)ccc1O	7.24 µM	–
C/C1=C/C(=O)O[C@@H]2C[C@@H](CC[C@H](C)/C=C\CC1)O[C@@](O)(C1CSC(=O)N1)C2 (stereo not given in full)	0.607 µM	–
CCc1nnc(NC(=O)c2nc(S(=O)(=O)Cc3ccccc3)ncc2Cl)s1	11.6 µM	–
COc1ccc(N(C(=O)CCl)C(C(=O)NCCc2ccccc2)c2cccs2)cc1Cl (stereo not given)	9.36 µM	–
C=C1[C@@H](C)[C@H]2[C@H](Cc3ccccc3)NC(=O)[C@]23OC(=O)/C=C\[C@H](O)CCC[C@@H](C)C/C=C/[C@H]3[C@@H]1O	6.46 µM	–
